Results taken from ChEMBL document CHEMBL1154735, “A strategy to minimize reactive metabolite formation: discovery of (S)-4-(1-cyclopropyl-2-methoxyethyl)-6-[6-(difluoromethoxy)-2,5-dimethylpyridin-3-ylamino]-5-oxo-4,5-dihydropyrazine-2-carbonitrile as a potent, orally bioavailable corticotropin-releasing factor-1 receptor antagonist” (J Med Chem, 2009).

Assays:
[1] = Oral bioavailability in Sprague-Dawley rat at 10 mg/kg dosed as aqueous suspension of Labrafil M 1944CS/DMAC/polysorbate 80, 85:10:5 (v/v) after 0.25 to 24 hrs by LC/MS/MS analysis; type: ADME, organism-based; conditions: in vivo
Rattus norvegicus [2] = test: Neurotoxicity in Sprague-Dawley rat assessed as alteration of motor coordination up to 60 mg/kg by rotarod test; type: toxicity, organism-based; design: dose 60 mg/kg; conditions: in vivo
[3] = Volume of distribution at steady state in Sprague-Dawley rat at 2 mg/kg, iv after 0.17 to 24 hrs by LC/MS/MS analysis; type: ADME, organism-based; design: dose 2 mg/kg, route intravenous; conditions: in vivo, read-out: Vdss
How it was run: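 Sprague–Dawley rats (n = 3) dosed 2 mg/kg iv in PEG:ethanol 90:10 (v/v) at 1 mL/kg. Plasma stored at –20 °C and quantified by LC/MS/MS after acetonitrile precipitation with internal standard.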

[4] = AUC in Sprague-Dawley rat at 10 mg/kg, po dosed as aqueous suspension of Labrafil M 1944CS/DMAC/polysorbate 80, 85:10:5 (v/v) after 0.25 to 24 hrs by LC/MS/MS analysis; type: ADME, organism-based; design: time 0.25-24 hr, dose 10 mg/kg, route oral; conditions: plasma
[5] = biological target: T1, Corticotropin-releasing factor receptor 1 (Homo sapiens, UniProt P34998); test: (§1) Antagonist activity at CRF1 receptor in human Y79 cells assessed as inhibition of CRF-stimulated cAMP production after 30 mins by HTRF analysis; type: functional, cell-based
T1 sequence (P34998 whole entry): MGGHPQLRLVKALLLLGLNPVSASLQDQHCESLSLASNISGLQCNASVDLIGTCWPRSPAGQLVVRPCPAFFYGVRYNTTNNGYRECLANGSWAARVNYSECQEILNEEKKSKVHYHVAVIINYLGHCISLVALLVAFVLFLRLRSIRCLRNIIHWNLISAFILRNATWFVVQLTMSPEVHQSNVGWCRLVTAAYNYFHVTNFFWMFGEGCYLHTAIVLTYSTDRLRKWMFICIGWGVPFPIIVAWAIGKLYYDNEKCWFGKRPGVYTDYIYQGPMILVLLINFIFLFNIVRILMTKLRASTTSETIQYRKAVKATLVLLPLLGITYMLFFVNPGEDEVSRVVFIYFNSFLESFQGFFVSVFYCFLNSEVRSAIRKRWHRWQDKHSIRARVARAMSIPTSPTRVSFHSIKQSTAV

[6] = biological target: T2, Corticotropin-releasing factor receptor 1 (Homo sapiens) (UniProt P34998); test: as §1; type: functional, cell-based
T2 sequence (whole entry): T1 sequence (P34998 whole entry)

[7] = Clearance in Beagle dog at 2 mg/kg, iv after 0.17 to 24 hrs by LC/MS/MS analysis; type: ADME, organism-based, Canis lupus familiaris; design: dose 2 mg/kg, route intravenous; conditions: in vivo
How it was run: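 Male beagle dogs (n = 4), 2 mg/kg iv in propylene glycol:ethanol 90:10 (v/v), 1 mL/kg infused over 5 min at 0.2 mL/kg/min; femoral vein blood at 0.17–24 h; plasma frozen at –20 °C, analysed by LC/MS/MS.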

Rattus norvegicus [8] = test: Ex vivo receptor occupancy of CRF1 receptor in Sprague-Dawley rat brain parietal assessed as inhibition of [125I]sauvagine binding at 3 mg/kg, po after 90 mins by autoradiography; type: functional; conditions: 1.5 h
Rattus norvegicus [9] = test: Anxiolytic activity in Sprague-Dawley rat assessed as decrease in exit latency at 1 mg/kg, po after 60 mins by defensive withdrawal test relative to control; type: functional; design: scale not given: the % may be the effect or the level left
How it was run: (§2)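 Rats placed in a darkened chamber within an open illuminated field; time to emerge measured 60 min after oral dosing (0.56–3 mg/kg), n = 8; percent decrease in exit latency versus vehicle-treated animals, p < 0.05 significance.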

Rattus norvegicus [10] = test: Anxiolytic activity in Sprague-Dawley rat assessed as decrease in exit latency at 3 mg/kg, po after 60 mins by defensive withdrawal test relative to control; type: functional; design: scale not given: the % may be the effect or the level left; how it was run: as §2
[11] = Cmax in Beagle dog at 3 mg/kg, po dosed as aqueous suspension of Labrafil M 1944CS/DMAC/polysorbate 80, 85:10:5 (v/v) after 2 to 4 hrs by LC/MS/MS analysis; type: ADME, organism-based, Canis lupus familiaris; design: dose 3 mg/kg, route oral; conditions: in vivo
How it was run: (§3)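 Fasted male beagle dogs dosed orally at 1 mL/kg: 2 mg/kg as 0.2% polysorbate 80 in 0.5% methylcellulose suspension (n = 4) or 3 mg/kg in Labrafil M 1944CS/DMAC/polysorbate 80 85:10:5 (n = 2). Femoral vein blood 0.25–24 h; plasma by LC/MS/MS.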

Liver microsomes [12] = test: Metabolic stability in NADPH-fortified human liver microsomes assessed as GSH adduct formation at 10 uM after 30 mins by HPLC/UV/MS analysis; type: ADME, Microsome; conditions: 0.5 h
How it was run: (§4)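 Pooled rat or human liver microsomes 1 mg/mL, 10 μM substrate, 100 mM potassium phosphate pH 7.4, 37 °C, started with NADPH-regenerating system (1.3 mM NADP+, 3.3 mM glucose-6-phosphate, 3.3 mM MgCl2, 0.5 U/mL G6PDH); GSH 5 mM in trapping runs. Sampled 0 and 30 min, acetonitrile quench; abundance as UV peak area (330–340 nm) fraction of all drug-related components by HPLC/UV/MS.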

[13] = Metabolic stability in human liver microsomes assessed as compound remaining at 3 uM after 10 mins by HPLC/UV/MS analysis; type: ADME, Microsome; conditions: read-out: Stability
Rattus norvegicus [14] = test: Plasma free concentration in Sprague-Dawley rat at 3 mg/kg, po after 1 to 3 hrs by LC/MS/MS analysis; type: ADME, organism-based; design: dose 3 mg/kg, route oral; conditions: in vivo
Liver microsomes [15] = test: Metabolic stability in NADPH-fortified rat liver microsomes assessed as GSH adduct formation at 10 uM after 30 mins by HPLC/UV/MS analysis; type: ADME, Microsome; conditions: 0.5 h; how it was run: as §4
[16] = Cmax in Beagle dog at 2 mg/kg, po dosed as aqueous suspension of 1% polysorbate 80 in 0.5% methylcellulose after 2 to 4 hrs by LC/MS/MS analysis; type: ADME, organism-based, Canis lupus familiaris; design: dose 2 mg/kg, route oral; conditions: in vivo
[17] = Oral bioavailability in Beagle dog at 3 mg/kg, po dosed as aqueous suspension of Labrafil M 1944CS/DMAC/polysorbate 80, 85:10:5 (v/v) after 0.25 to 24 hrs by LC/MS/MS analysis; type: ADME, organism-based, Canis lupus familiaris; conditions: in vivo; how it was run: as §3
[18] = AUC in Beagle dog at 3 mg/kg, po dosed as aqueous suspension of Labrafil M 1944CS/DMAC/polysorbate 80, 85:10:5 (v/v) after 0.25 to 24 hrs by LC/MS/MS analysis; type: ADME, organism-based, Canis lupus familiaris; design: time upper 24 hr, time lower 0.25 hr, dose 3 mg/kg, route oral; conditions: plasma
How it was run: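 Oral solution dosing at 3 mg/kg in Labrafil M 1944CS/DMAC/polysorbate 80, 85:10:5 (v/v), at 1 mL/kg, in fasted male beagle dogs (n = 2). Samples were acetonitrile-precipitated with internal standard and measured by LC/MS/MS using selected reaction monitoring in positive ion mode.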

Rattus norvegicus [19] = test: Plasma free concentration in Sprague-Dawley rat at 1 mg/kg, po after 1 to 3 hrs by LC/MS/MS analysis; type: ADME, organism-based; design: dose 1 mg/kg, route oral; conditions: in vivo
Rattus norvegicus [20] = test: Ex vivo receptor occupancy of CRF1 receptor in Sprague-Dawley rat brain parietal assessed as inhibition of [125I]sauvagine binding at 1 mg/kg, po after 90 mins by autoradiography; type: functional; conditions: 1.5 h
[21] = Volume of distribution at steady state in Beagle dog at 2 mg/kg, iv after 0.17 to 24 hrs by LC/MS/MS analysis; type: ADME, organism-based, Canis lupus familiaris; design: dose 2 mg/kg, route intravenous; conditions: in vivo, read-out: Vdss
How it was run: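 Male beagle dogs (n = 4) given 2 mg/kg iv in propylene glycol:ethanol 90:10 (v/v), 1 mL/kg infused over 5 min at 0.2 mL/kg/min. Plasma stored at –20 °C and analysed by LC/MS/MS after acetonitrile precipitation.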

COC[C@H](C1CC1)n1cc(C#N)nc(Nc2cc(C)c(OC(F)F)nc2C)c1=O
bioavailability [1]: 66% | Activity (Rattus norvegicus [2]): Non-toxic | Vd [3]: 11 L/kg | AUC [4]: 8.8 µM·h | IC50 [5]: 1.9 nM | inhibition [6]: Dose-dependent effect | clearance [7]: 7.3 mL/min/kg | inhibition in vivo at 3 mg/kg (Rattus norvegicus [8]): 80% | Activity (Rattus norvegicus [9]): 28% | Activity (Rattus norvegicus [10]): 56% | Cmax [11]: 1400 nM | Activity (Liver microsomes [12]): 1% | remaining at 10 min, 3 µM [13]: 74% | Cp(f) (Rattus norvegicus [14]): 5 nM | Activity (Liver microsomes [15]): 3% | Cmax [16]: 880 nM | bioavailability [17]: 70% | AUC [18]: 17 µM·h | Cp(f) (Rattus norvegicus [19]): 1.6 nM | inhibition in vivo at 1 mg/kg (Rattus norvegicus [20]): 43% | Vd [21]: 13 L/kg
